Active and inactive are the calls of the source. Unless noted, no stated cut-off is given here; in the data, active means inhibition above about 30%; inactive means the rest.
Key:
[1] = reducers of endogenous Her2 protein level, primary screen, SKBR3 breast tumor cells, AlphaScreen, ATP viability (AID 461;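 active means Her2 level under about 52% in both replicate screens, with viability over 70% of control, limit read from the data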;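 on Her2 level: lower value means less Her2 protein in the cells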;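 on viability: percent of carrier control wells set as 100% viability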); settings: 18-24 h, measured here: SKBR3 viability, ATP luminescence, at 10 µM
[2] = target: Receptor tyrosine-protein kinase erbB-2 (Homo sapiens) (UniProt P04626); test: as above; settings: 18-24 h, at 10 µM, stronger effect = lower value
[3] = SK-BR-3 cell growth inhibitors, pilot screen, 24 h, human (AID 572;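 active means viability at or below 10% of carrier control in both of two separate runs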;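 further: compound exposure lasted between 18 and 24 h rather than exactly 24 h; 100% = carrier-treated control wells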); settings: SK-BR-3 viability, CellTiter-Glo luminescence, at 10 µM, stronger effect = lower value
[4] = HUVEC growth inhibition – cell-based, human, primary screen (AID 575;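 active means viability at or below 30% in both replicate assays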;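 further: 100% = median of untreated cell wells with 0.1% DMSO on each plate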); settings: HUVEC proliferation, CellTiter-Glo luminescence, 72 h; at 10 µM; stronger effect = lower value
Summary of the method: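 Test system – primary HUVEC, no more than 12 passages · Dosing – one dose, 10 µM final, 0.1% DMSO · Times – 72 h treatment at 37 °C · Measured by – ATP-based CellTiter-Glo luminescent read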

[5] = growth inhibitors of H69AR lung tumor, primary screen, human, duplicate replicates (AID 580;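 active means viability at or under a set limit in both replicates, limit being median viability minus 3 SD, cut at about 48% in these data, passing the limit was not always enough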;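 further: 100% = mean luminescence of untreated wells and 0% = no signal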); settings: H69AR lung tumor cells viability, ATP luminescence, 72 h; at 10 µM; stronger effect = lower value
[6] = reversal of MRP1-mediated doxorubicin resistance, pilot screen, H69AR cells, doxorubicin co-treatment (AID 601;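 active means viability loss from added drug above about 55%, and viability with drug at most 40%, in both replicates, limit read from the data, passing the limit was not always enough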); settings: CellTiter-Glo, 72 h, at 10 µM; for differential viability (reversal): stronger effect = higher value
[7] = 384-well plate pilot, post-Golgi transport modulator project, inhibition of yeast transport mutant growth (AID 636; in the data active means inhibition above about 31%); settings: absorbance 615 nm, about 18 h, stronger effect = higher value
[8] = growth suppression of yeast trafficking mutant, preliminary HTS, modulators of trafficking downstream of Golgi apparatus project, 1536-format plate, OD 615 nm (AID 637); settings: yeast transport mutant growth, absorbance 615 nm, 18 h; stronger effect = higher value
[9] = H69AR cells + 2 uM doxorubicin, measured here: viability with 2 uM doxorubicin, stronger effect = lower value
[10] = H69AR cells, compound alone cytotoxicity

Receptor tyrosine-protein kinase erbB-2 (Homo sapiens), sequence (P04626 whole entry, looked up): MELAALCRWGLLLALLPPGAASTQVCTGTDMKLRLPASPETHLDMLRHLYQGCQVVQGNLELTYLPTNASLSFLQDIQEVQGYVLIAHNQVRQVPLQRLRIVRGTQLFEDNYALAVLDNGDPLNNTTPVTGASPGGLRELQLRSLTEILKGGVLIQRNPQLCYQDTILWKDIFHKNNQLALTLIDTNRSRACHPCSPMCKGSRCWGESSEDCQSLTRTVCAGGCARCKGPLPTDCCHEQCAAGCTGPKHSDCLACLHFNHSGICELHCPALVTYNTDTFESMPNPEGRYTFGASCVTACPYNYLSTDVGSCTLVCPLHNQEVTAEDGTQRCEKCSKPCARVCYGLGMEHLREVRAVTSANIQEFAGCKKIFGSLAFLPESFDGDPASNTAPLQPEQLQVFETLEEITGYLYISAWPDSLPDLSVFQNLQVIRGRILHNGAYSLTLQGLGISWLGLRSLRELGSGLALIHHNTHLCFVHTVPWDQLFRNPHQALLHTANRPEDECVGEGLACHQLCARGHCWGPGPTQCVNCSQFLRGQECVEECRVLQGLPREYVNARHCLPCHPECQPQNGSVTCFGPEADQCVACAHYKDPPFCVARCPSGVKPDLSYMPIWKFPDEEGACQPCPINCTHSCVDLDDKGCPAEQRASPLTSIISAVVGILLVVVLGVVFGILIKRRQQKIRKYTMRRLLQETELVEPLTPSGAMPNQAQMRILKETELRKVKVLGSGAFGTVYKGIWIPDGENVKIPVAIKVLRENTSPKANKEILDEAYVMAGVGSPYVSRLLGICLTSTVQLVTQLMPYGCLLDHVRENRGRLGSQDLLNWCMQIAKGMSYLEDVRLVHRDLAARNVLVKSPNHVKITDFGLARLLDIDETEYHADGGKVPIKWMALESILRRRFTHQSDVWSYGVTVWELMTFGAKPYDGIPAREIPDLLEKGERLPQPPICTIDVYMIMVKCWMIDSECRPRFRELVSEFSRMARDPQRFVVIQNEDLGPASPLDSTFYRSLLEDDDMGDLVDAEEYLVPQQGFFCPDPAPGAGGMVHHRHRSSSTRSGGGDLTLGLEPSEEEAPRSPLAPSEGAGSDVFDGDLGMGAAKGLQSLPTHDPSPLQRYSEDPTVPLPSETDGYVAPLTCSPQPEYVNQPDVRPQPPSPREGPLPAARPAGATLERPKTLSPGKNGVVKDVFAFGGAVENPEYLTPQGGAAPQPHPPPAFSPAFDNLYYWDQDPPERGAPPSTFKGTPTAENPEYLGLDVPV

Compound	viability [1] [%]	Her2 level [2]	viability [3]	viability [4]	viability [5]	differential viability (reversal) ([6]; H69AR cells + 2 uM doxorubicin)	viability [6, 9] [%]	viability [6, 10] [%]	inhibition [7]	inhibition [8]
CCCOc1ccccc1NC(=O)c1ccc(N)cc1	95	84% (inactive)	95% (inactive)	100% (inactive)	98.2% (inactive)	7.58% (inactive)	90.6	98.2	-5.53% (inactive)	-2.17% (inactive)
O=C(Nc1cccc2ncccc12)c1ccc2c(c1)OCCO2	84	104% (inactive)	84% (inactive)	100% (inactive)	104% (inactive)	11.7% (inactive)	92.1	104	-1.17% (inactive)	-3% (inactive)
N#CC(C(=O)CCN1C(=O)C2CC=CCC2C1=O)c1nc2ccccc2[nH]1 (stereo not given)	116	98% (inactive)	116% (inactive)	95.9% (inactive)	91.1% (inactive)	3.88% (inactive)	87.2	91.1	-5.07% (inactive)	6.23% (inactive)
Cc1ccc(S(=O)(=O)CCC(=O)Nc2ccc3c(c2)OCO3)cc1	96.5	84.5% (inactive)	96.5% (inactive)	92.5% (inactive)	81.3% (inactive)	-10.8% (inactive)	92.1	81.3	0.95% (inactive)	-2.22% (inactive)
CN(CC(O)COc1ccc(OCC(O)CN(C)C2CCCCC2)cc1)C1CCCCC1 (stereo not given)	88	82% (inactive)	88% (inactive)	65.5% (inactive)	89.9% (inactive)	10.4% (inactive)	79.5	89.9	-5.66% (inactive)	4.6% (inactive)
COc1ccc2[nH]c(=O)c(CN(Cc3cccs3)Cc3nnnn3C(C)(C)C)cc2c1	77.5	90% (inactive)	77.5% (inactive)	58.7% (inactive)	73.5% (inactive)	7.29% (inactive)	66.2	73.5	-6.13% (inactive)	-0.95% (inactive)
CCn1ncc(C2=NOC(C(=O)NCc3ccc(Cl)cc3)C2)c1C (stereo not given)	83.5	69.5% (inactive)	83.5% (inactive)	38.7% (inactive)	24.4% (active)	-29.8% (inactive)	54.2	24.4	-2.89% (inactive)	-0.32% (inactive)
CCOC(=O)c1ccc(Oc2nc(NC)nc(OC)n2)cc1	100	108% (inactive)	100% (inactive)	103% (inactive)	104% (inactive)	5.53% (inactive)	98.8	104	-1.35% (inactive)	-6.67% (inactive)
Cc1cc2oc(C(=O)NC3CCS(=O)(=O)C3)c(C)c2cc1C (stereo not given)	99.5	98% (inactive)	99.5% (inactive)	97.7% (inactive)	93.7% (inactive)	22.6% (inactive)	71	93.7	1.45% (inactive)	1.48% (inactive)
C/C(=C\C(=O)O)CC(=O)O	100	119% (inactive)	100% (inactive)	98% (inactive)	84.5% (inactive)	-15.7% (inactive)	100	84.5	-7.5% (inactive)	5.25% (inactive)
O=C(C1=C(O)C(=O)N(Cc2ccccc2)C1c1ccncc1)c1ccco1 (stereo not given)	97.5	111% (inactive)	97.5% (inactive)	109% (inactive)	104% (inactive)	3.21% (inactive)	101	104	-0.26% (inactive)	-5.33% (inactive)
CCCOC(=O)/C(C(N)=NCc1ccccc1)=C(\O)OCCC	82	95% (inactive)	82% (inactive)	82.6% (inactive)	88.8% (inactive)	-4.66% (inactive)	93.4	88.8	1.3% (inactive)	-2.79% (inactive)
COC(=O)c1cn(-c2ccccc2)nc1C(=O)OC	93.5	89.5% (inactive)	93.5% (inactive)	91% (inactive)	97.8% (inactive)	10.9% (inactive)	86.9	97.8	-4.8% (inactive)	-1.97% (inactive)
O=C(CSc1ncnc2ccccc12)N1CCN(c2ccccc2)CC1	102	92.5% (inactive)	102% (inactive)	94.1% (inactive)	82.7% (inactive)	4.57% (inactive)	78.1	82.7	-1.05% (inactive)	-8.73% (inactive)
CC(NC(=O)NCCCC(=O)O)(C(F)(F)F)C(F)(F)F	104	82% (inactive)	104% (inactive)	97.6% (inactive)	105% (inactive)	8.72% (inactive)	96.5	105	-7.53% (inactive)	1.59% (inactive)
COc1cccc(-n2nnc3c(=O)n(Cc4cccc(F)c4)cnc32)c1	96.5	104% (inactive)	96.5% (inactive)	91.7% (inactive)	99.9% (inactive)	5.36% (inactive)	94.6	99.9	-2.7% (inactive)	16.8% (inactive)

Compound	viability [1] [%]	Her2 level [2]	viability [3]	viability [4]	viability [5]	differential viability (reversal) ([6]; H69AR cells + 2 uM doxorubicin)	viability [6, 9] [%]	viability [6, 10] [%]	inhibition [7]	inhibition [8]
Cn1c2c(c(=O)[nH]c1=O)C(NC(=O)c1ccco1)(C(F)(F)F)C(=O)N2 (stereo not given)	112	118% (inactive)	112% (inactive)	93.3% (inactive)	96.5% (inactive)	4.25% (inactive)	92.3	96.5	-1.45% (inactive)	0.66% (inactive)
COC(=O)c1cc(Oc2ccc(C(=O)OC)cc2N)cc(C(=O)OC)c1	95	100% (inactive)	95% (inactive)	99.1% (inactive)	96.5% (inactive)	-2.62% (inactive)	99.2	96.5	-1.32% (inactive)	-5.82% (inactive)
CS(=O)(=O)N1CCc2cc(C(=O)N3CCCCC3)ccc21	89.5	89% (inactive)	89.5% (inactive)	99.8% (inactive)	96.6% (inactive)	8.06% (inactive)	88.5	96.6	-3.42% (inactive)	1.75% (inactive)
CCn1cc(C(=O)OCc2ccc(F)cc2)c(=O)c2ccc(C)nc21	104	82% (inactive)	104% (inactive)	89.3% (inactive)	79.3% (inactive)	1.26% (inactive)	78.1	79.3	-2.27% (inactive)	0.16% (inactive)
COC(=O)c1[nH]c(C)c(/C(O)=C2\C(=O)C(=O)N(CCN(C)C)C2c2ccccc2OC)c1C (stereo not given)	88	114% (inactive)	88% (inactive)	79% (inactive)	84.3% (inactive)	1.34% (inactive)	82.9	84.3	-6.89% (inactive)	-1.5% (inactive)
O=C(NCC1CCCO1)c1ccc(N2CCCCC2)nc1 (stereo not given)	91.5	109% (inactive)	91.5% (inactive)	113% (inactive)	90.1% (inactive)	4.52% (inactive)	85.6	90.1	0.26% (inactive)	-2.83% (inactive)
CC(C)COc1ccc(C(=O)OCCN2CCOCC2)cc1	98.5	101% (inactive)	98.5% (inactive)	118% (inactive)	98.2% (inactive)	2.9% (inactive)	95.3	98.2	-2.86% (inactive)	-3.65% (inactive)
COc1ccc(C)cc1S(=O)(=O)N(C)CC(=O)Nc1ccc2c(c1)OCO2	129	98% (inactive)	129% (inactive)	92.7% (inactive)	89.2% (inactive)	1.07% (inactive)	88.1	89.2	-4.67% (inactive)	-4.92% (inactive)
COc1ccc(CCNC(=O)CN(c2ccccc2OC)S(C)(=O)=O)cc1	112	99.5% (inactive)	112% (inactive)	93.5% (inactive)	99.9% (inactive)	15.6% (inactive)	84.3	99.9	-2.08% (inactive)	-1.48% (inactive)
CCOc1ccc(CCNC(=O)CCc2nc(-c3ccc(OC)cc3)no2)cc1OCC	86.5	104% (inactive)	86.5% (inactive)	81.9% (inactive)	94.3% (inactive)	-5.12% (inactive)	99.4	94.3	-1.05% (inactive)	3.17% (inactive)
CC(C)(C)n1nnnc1C(c1cccs1)N1CCN(Cc2ccccc2)CC1 (stereo not given)	90	98.5% (inactive)	90% (inactive)	86% (inactive)	84.3% (inactive)	0.73% (inactive)	83.6	84.3	-4.16% (inactive)	-2.86% (inactive)
CC(CN1CCCCC1)OC(=O)c1ccc2c(c1)OCO2 (stereo not given)	104	96% (inactive)	104% (inactive)	99.1% (inactive)	94.1% (inactive)	7.31% (inactive)	86.8	94.1	-4.4% (inactive)	6.72% (inactive)
CCCCCC(=O)N1CC2(C)CN(C(=O)CCCCC)CC(C)(C1)C2=O	87	93% (inactive)	87% (inactive)	96.9% (inactive)	87.5% (inactive)	4.14% (inactive)	83.4	87.5	0.9% (inactive)	6.67% (inactive)
COc1cccc(OCCOCCN(C)CCO)c1	124	124% (inactive)	124% (inactive)	84.4% (inactive)	97.3% (inactive)	7.71% (inactive)	89.6	97.3	-4.93% (inactive)	-1.45% (inactive)
COc1cc(/C=N/n2c(C)nnc2C)cc(OC)c1OC	104	95% (inactive)	104% (inactive)	105% (inactive)	103% (inactive)	19.3% (inactive)	83.6	103	-0.53% (inactive)	5.74% (inactive)

Reference: PubChem BioAssay
